Compound activity (PubChem BioAssay)
Shown are actives, neighbours in structure and some others; about 2.2% of the full set was active somewhere.
G6PDH counter = L. mesenteroides G6PDH inhibitors, counter-screen for G6PDH-coupled screening assays, biochemical, Leuconostoc mesenteroides enzyme | Purified L. mesenteroides G6PDH, diaphorase/resazurin coupled fluorescence, 45 min | AID 1020, 2008 | 200,000 tested, 0.12% active | inhibition, % at 5 µM | glucose-6-phosphate dehydrogenase [Leuconostoc mesenteroides]; in the data active means inhibition above about 50%
PMI act hi M6P = human PMI activators, high substrate, primary screen, biochemical, fluorescence intensity, near-saturating mannose 6-phosphate; activation factor at 20 µM; 190,000 tested, 0.34% active; coupled PMI enzyme assay, resazurin fluorescence, 20 min; stronger effect = higher value; 1 = untreated enzyme, 0 = substrate-free blank;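 active means activation factor of 2 or more at 20 µM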
Target sequence (P34949 whole entry, looked up): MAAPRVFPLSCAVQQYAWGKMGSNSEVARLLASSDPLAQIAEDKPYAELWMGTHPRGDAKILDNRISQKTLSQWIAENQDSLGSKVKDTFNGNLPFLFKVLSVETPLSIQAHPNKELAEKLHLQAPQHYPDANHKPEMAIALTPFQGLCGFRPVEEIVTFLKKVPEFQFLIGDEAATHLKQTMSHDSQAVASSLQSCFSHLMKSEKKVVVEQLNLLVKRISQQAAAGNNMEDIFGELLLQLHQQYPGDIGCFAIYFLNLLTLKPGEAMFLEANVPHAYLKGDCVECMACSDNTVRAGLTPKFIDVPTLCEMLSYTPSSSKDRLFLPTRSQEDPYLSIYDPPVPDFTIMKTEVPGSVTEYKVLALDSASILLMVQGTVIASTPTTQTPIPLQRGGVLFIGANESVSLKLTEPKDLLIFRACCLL
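Technique: Diaphorase-driven resazurin-to-resorufin fluorescence, excitation 544, emission 590 nm | Assay system: Human PMI in coupled enzyme assay | Times: Enzyme reaction with compound 20 min at room temperature | Medium: HEPES-buffered pH 7.4 with magnesium and detergent | Reagent: Mannose-6-phosphate 1.0 mM (near-saturating) plus 0.22 mM NADP+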
PMI activator = activators of human PMI, primary screen, biochemical, fluorescence intensity, near-Km mannose 6-phosphate; purified human PMI, coupled resazurin fluorescence, 20 min; stronger effect = higher value; 1 = vehicle control, 0 substrate-free wells; Mannose-6-phosphate isomerase (Homo sapiens), P34949; activation factor at 20 µM; 190,000 tested, 0.005% active;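 active means activation factor of 2 or more at 20 µM, relative to plate controls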
Diaphorase inh = diaphorase inhibitors and chemical oxidizers, primary screen, counter-screen for diaphorase-coupled primary assays, biochemical, uHTS, resorufin fluorescence; diaphorase resazurin-to-resorufin fluorescence, NADH, 16 min; bacterial (C. kluyveri) enzyme, not human; inhibition, % at 20 µM; 190,000 tested, 0.69% active;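 active means primary screen inhibition at 20 µM above a set limit, cut at about 50% in these data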;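 further: plate controls were DMSO with full reaction for no effect and wells lacking NADH for full effect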
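Test system: diaphorase enzyme from Clostridium kluyveri; amount: diaphorase at 0.14 U/mL in enzyme working solution; detection: fluorescence of resorufin formed from resazurin, Ex 544/Em 590 nm; times: reaction incubation of 16 min at room temperature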
ROMK primary = ROMK potassium channel modulators, primary screen, cell-based, thallium flux, MLSMR library; ATP-sensitive inward rectifier potassium channel 1 (Homo sapiens), P48048; Tet-inducible ROMK, thallium flux fluorescence; actives lie on both sides; B-score at 10 µM; 130,000 tested, 2% active; AID 1918, 2009;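 active means signal ratio slope over the read window, or its plate-corrected B-score, at least 3 SD from the plate mean, either direction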;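 further: B-score of the F/F0 ratio slope over 7 to 12 s after thallium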
Diaphorase act = compounds boosting diaphorase resazurin reduction – biochemical, uHTS, resorufin fluorescence, counter-screen for diaphorase-coupled primary assays, primary screen; Diaphorase/resazurin coupled assay, 16 min; stronger effect = higher value; 1 = vehicle wells, 0 = NADH-free wells; activation factor at 20 µM; 190,000 tested, 0.005% active;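 active means diaphorase activity raised at least twofold by the compound at 20 µM; inactive means activation factor below 2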
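Test system: Clostridium kluyveri diaphorase, purified enzyme; input: enzyme 0.07 U/mL final; buffer or medium: 50 mM HEPES pH 7.4 with 4.542 mM MgCl2, 0.005% Tween 20; also added: 0.114 mM NADH and 0.1 mM resazurin, final amounts; schedule: 16 min enzyme reaction, ambient temperature; technique: fluorescence of resorufin, 544 nm excitation, 590 nm emission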
* = called active by the depositor; nt = no result given.

SMILES	G6PDH counter	PMI act hi M6P	PMI activator	Diaphorase inh	ROMK primary	Diaphorase act
Cc1ccsc1C1Nc2ccc3ncccc3c2C2=C1C(=O)CC(C)(C)C2 (centres undefined)	14.1	0.5	0.7	52.7*	nt	0.5
O=C(CCSc1ccccc1)N1CCCC1	9.1	0.9	0.9	10.1	0.317	0.9
Nc1cnc(Br)cc1Br	2.2	1.1	1.1	4.8	-0.149	1
COC(=O)c1nc2ccccn2c1F	7.0	1	1	-0.2	1.04	1
O=C(NCc1ccco1)C(c1cccs1)N(C(=O)C1COc2ccccc2O1)c1cccc(O)c1 (centres undefined)	10.5	0.9	0.9	8.2	-7.18*	0.9
CCOC(CNC(=O)Cc1c(C)nc2c(-c3ccccc3)c(C)nn2c1C)OCC	15.4	0.9	0.9	10.8	0.771	0.9
COc1ccc(C(=O)NC2CCN(C(=O)Nc3ccccc3Cl)CC2)cc1	-0.3	1	1	-2.4	0.0198	1
COc1cccc2c(=S)c(CCC(C)=O)c(C)[nH]c12	2.3	2.1*	1.6	0.7	nt	1
Cc1occc1-c1nnc(-c2cc([N+](=O)[O-])cc([N+](=O)[O-])c2)o1	12.4	1	0.9	4.0	0.757	1
COCCCn1c(=S)[nH]c2c(sc3ccccc32)c1=O	4.4	1.4	1.3	64.0*	5.33*	0.4
CCOc1ccc(S(=O)(=O)NCc2ccccc2Cl)cc1C(N)=O	8.9	1.3	1.3	-21.8	0.722	1.2
CC(C)CNS(=O)(=O)c1ccccc1C(=O)N1CCCCC1	5.1	1	1	4.0	nt	1
Cc1cc(Nc2ccccc2)nc(NCc2ccccc2)n1	0.7	1	1	-9.5	nt	1.1
c1ccc(CCn2nnnc2CN2CCCc3ccccc32)cc1	8.0	2.1*	1	11.6	nt	0.9
COc1ccc(CC(=O)N(C)C2CCCCC2)cc1S(=O)(=O)N1CCOCC1	2.0	1	1.1	-1.0	1.62	1
c1ccc(-c2nnc(CN3CCCc4ccccc43)o2)cc1	4.5	2.1*	1.5	-0.1	nt	1
OCC(CO)(CO)N=Cc1c(O)ccc2ccccc12	34.2	0.3	0.6	57.3*	0.226	0.4
CC(=O)NCCCNS(=O)(=O)c1ccc(C)cc1	-0.3	1	0.9	67.0*	1.22	0.3
CCn1c(C)nc2cc(C(=O)N/N=C/c3ccc(O)c(O)c3O)ccc21	22.6	0.2	0.2	75.3*	1.01	0.2
N#CC(C#N)=C1CCc2ccccc2N1	8.9	1.1	1	-4.6	0.00492	1
COc1cc(Cl)ccc1NC(=O)COc1ccccc1C(=O)NN	-4.6	1	1	25.2	-0.817	0.7
Nc1ccc(N2CCCCC2)c2nonc12	53.6*	0.3	0.6	29.7	0.377	0.7
Cc1ccc(C)c(NC(NC(=O)c2ccccn2)C(Cl)(Cl)Cl)c1 (centres undefined)	6.2	0.7	0.8	9.1	1.62	0.9
CCCCCCCCCCCCCCCC(O)C(N)CO (centres undefined)	12.0	1.2	1.2	-128.1	nt	2.3*
Nc1nc2c(s1)COc1ccccc1-2	12.2	0.9	0.9	9.4	-0.0185	0.9
SMILES	G6PDH counter	PMI act hi M6P	PMI activator	Diaphorase inh	ROMK primary	Diaphorase act
COc1cc(/C=C/C(=O)O)cc(S(=O)(=O)NCc2ccc3c(c2)OCO3)c1OC	9.2	nt	nt	nt	-0.0855	nt
CN1CC2(Cc3c1ccc1ccccc31)C(=O)OC(C)(C)OC2=O	6.6	0.4	0.5	50.7*	-0.146	0.5
CCOC(=O)C1CCCN(C(=O)c2ccc(Cl)c(S(=O)(=O)N3CCCCC3)c2)C1 (centres undefined)	8.3	1	1.1	0.0	-0.381	1
O=C(NC1CCCC1)c1ccc2nc(-c3ccco3)c(-c3ccco3)nc2c1	19.3	0.8	1	80.4*	-1.03	0.2
Cc1[nH]n(-c2ccccc2)c(=O)c1/C=N/NC(=O)COc1ccccc1[N+](=O)[O-]	-0.7	0.4	0.9	52.9*	nt	0.5
CC(=O)C1=C(O)CCCC1=NCc1nc2ccccc2[nH]1	3.7	1.1	1	-7.4	nt	1.1
NC(=O)/C(=N\O)c1ccccc1	2.5	1	1	9.9	-0.634	0.9
O=C(O)COC(=O)C1C(c2ccccc2)C(C(=O)O)C1c1ccccc1 (centres undefined)	7.2	1.1	1.2	-8.5	1.25	1.1
CN(C)/N=C/c1c(O)ccc2ccccc12	13.1	0.7	0.7	29.2	-0.234	0.7
O=C1CSC(=Nc2ccccc2)N1	2.3	1	0.9	8.7	1.13	0.9
CC(CN(C)Cc1ccccc1)OC(=O)c1cccc(F)c1 (centres undefined)	18.0	2.4*	1.6	2.5	nt	1
CCSc1ccc2nnc(-c3cccc(F)c3)n2n1	2.8	2*	1	31.7	-1.94	0.7
O=C(/C(=N/N=C/c1ccc(O)c(O)c1O)c1ccccc1)c1ccccc1	20.1	0.7	0.4	61.5*	-0.168	0.4
CC(C)Sc1nc2sc3c(c2c2nnc(SCC(=O)NCc4ccco4)n12)CCCC3	-16.2	1.1	1	22.0	nt	0.8
COc1cc2c(cc1OC)CN(Cc1cc(=O)oc3c(C)c(C)ccc13)CC2	-31.4	1.8	1.5	15.6	nt	0.8
Cc1cc(C)n2nc(SCc3nnc(-c4ccc(F)cc4)o3)nc2n1	3.0	1	1	36.2	1.06	0.6
CCOC(=O)C1=NN(C(=O)c2ccc(C)cc2)C(O)(c2ccc(Cl)cc2)C1 (centres undefined)	3.0	1.1	1.1	-3.0	2.76*	1
CCN(CC)CCN1C(=O)C(O)=C(C(=O)c2ccco2)C1c1ccccn1 (centres undefined)	9.7	1.6	1.4	60.4*	0.718	0.4
Cn1nc(C(=O)Nc2ccc3c(c2)OCCO3)cc1C(=O)O	7.7	0.9	0.9	12.3	0.287	0.9
Cc1c(C)n(CC(O)CN2CCCCCC2)c2ccccc12 (centres undefined)	10.5	1	1	12.4	-2.06*	0.9
O=C(NCc1ccco1)C(c1ccncc1)N(C(=O)Cc1cccs1)c1ccccc1 (centres undefined)	8.6	1	0.9	6.0	0.0829	0.9
